A selection: hits, their analogues and other compounds. The true share with any hit is near 1.9%.
Hck Nef HTS: inhibitors of Nef-activated human Hck kinase, primary screen, biochemical, Z-Lyte FRET, 384-well, Hck-YEEI | inhibition, % at 20 µM | 0.68% of 220,000 active | Recombinant Hck-YEEI plus Nef, Z-Lyte FRET kinase assay;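 active = Hck-Nef kinase inhibition above about 50%, limit read from the data; inactive = inhibition below that limit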;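 also: 0% = DMSO with Hck plus Nef and 100% = Hck alone without Nef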
Target sequence (P08631 whole entry, looked up): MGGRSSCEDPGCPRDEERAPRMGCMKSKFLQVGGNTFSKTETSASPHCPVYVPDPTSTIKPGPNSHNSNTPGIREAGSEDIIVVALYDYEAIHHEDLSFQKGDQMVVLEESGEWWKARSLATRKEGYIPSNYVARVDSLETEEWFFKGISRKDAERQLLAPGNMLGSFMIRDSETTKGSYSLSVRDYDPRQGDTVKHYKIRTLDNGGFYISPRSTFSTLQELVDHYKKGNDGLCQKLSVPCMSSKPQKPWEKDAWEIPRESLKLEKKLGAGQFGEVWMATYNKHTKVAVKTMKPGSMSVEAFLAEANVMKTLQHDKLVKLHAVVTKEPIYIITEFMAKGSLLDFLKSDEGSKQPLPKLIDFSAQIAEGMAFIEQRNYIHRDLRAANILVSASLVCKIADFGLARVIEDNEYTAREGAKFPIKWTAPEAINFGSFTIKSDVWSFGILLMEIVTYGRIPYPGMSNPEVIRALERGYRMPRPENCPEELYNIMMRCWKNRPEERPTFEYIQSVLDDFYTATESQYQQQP
RanGTP-Imp inh: inhibitors of RanGTP-importin-beta interaction, primary screen, biochemical, FRET, CFP-Ran, YFP-importin-beta, homogeneous; Ran GTPase (GTP-bound) - importin-beta complex; cell-free CFP-Ran/YFP-importin-beta FRET ratio; inhibition, % (test concentration not listed); 1.1% of 300,000 active;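 active = more than half of the replicate wells show a fall in the fluorescence ratio signal beyond about 16%, limit read from the data, passing the limit was not always enough; inconclusive = exactly half of the replicate wells pass the set limit; inactive = fewer than half of replicates pass the limit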;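 also: 0% = DMSO wells and 100% = Ran loaded with GDP instead of GTP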
Runt-CBFb FRET: inhibitors of RUNX1 Runt–CBFb binding, primary screen, biochemical, FRET, Cerulean-Runt, Venus-CBFb, uHTS | Runt-related transcription factor 1 (Homo sapiens) + Core-binding factor subunit beta … | Cerulean-Runt/Venus-CBFb FRET ratio 530/480, 1 h | inhibition, % at 20 µM | 0.46% of 220,000 active | AID 1496, 2009;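 active = inhibition over about 50% at 20 µM in the single-dose screen, limit read from the data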;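 also: 0% = DMSO wells and 100% = excess unlabeled CBFb competitor control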
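Measured by: fluorescence energy transfer, 422 nm excitation, 530/480 nm emission; test system: Cerulean-tagged RUNX1 Runt domain (FRET donor) fusion protein; buffer or medium: Tris pH 7.5 buffer with BSA; compound: one dose, 20 µM compound, 1% DMSO; times: two 1 h room-temperature incubations shielded from light; benchmarks: unlabeled CBFb 5 µM, positive control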
Runt-SMMHC FRET: inhibitors of RUNX1 Runt–CBFb-SMMHC binding, primary screen, biochemical, FRET, Cerulean-Runt, Venus-CBFb-SMMHC, uHTS. Runt-related transcription factor 1 (Homo sapiens) + Core-binding factor subunit beta …. AID 1434, 2008. 0.74% of 220,000 active. inhibition, % at 20 µM. Cerulean-Runt/Venus-CBFb-SMMHC FRET ratio 530/480, 1 h;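 active = mean inhibition across duplicate retests at 20 µM reaching about 50%, limit read from the data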;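 also: 0% = DMSO wells and 100% = wells with excess untagged CBFb-SMMHC; inhibitors lower the FRET ratio by blocking Runt binding to CBFb-SMMHC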
Active calls of the source: *; ? = inconclusive; . = no result shown; ! = not confirmed by another sample.

SMILES | Hck Nef HTS | RanGTP-Imp inh | Runt-CBFb FRET | Runt-SMMHC FRET
COc1ccc(C2CC(=O)C(C=NCCN3CCN(C(=S)Nc4ccccc4)CC3)=C(O)C2)cc1OC (stereo unspecified) | 26 | -4 | 0 | 2
Cc1ccc(C23CC4CC(CC(C(=O)N5CCN(C)CC5)(C4)C2)C3)cc1 | 24 | 2 | -2 | 4
CC(C)(C)c1ccc(C(=O)Nc2cccc3c(=O)[nH][nH]c(=O)c23)cc1 | -4 | 39* | 4 | 78
O=C(NCc1ccco1)c1cccnc1Cl | 3 | 5 | -1 | 0
Cc1c(O)c(CN2CCCCC2)cc2c1oc(=O)c1ccccc12 | 2 | -2 | -3 | -1
COC(=O)c1c(NC(=O)CSc2ccccc2N)sc(C)c1C | 2 | -3 | -2 | -1
COc1ccc2nc(C)c(C(N)=O)cc2c1 | 21 | ? | 0 | 2
CN(C)CCCNC(=S)NCCNc1nc2cc3c(cc2cc1C#N)OCO3 | 51* | 72* | 84* | 113*
C=CCC1(CC=C)CCCN1C(=O)C1CCC(=O)N(CCc2ccccc2)C1 (stereo unspecified) | . | 1 | . | .
FC(F)Oc1ccc(NC(=S)NNc2ccnc3cc(Cl)ccc23)cc1 | 30 | 2 | 2 | 7
COc1ccc(/C=C2\N=C(c3ccccc3)N(c3ccc(C(=O)O)cc3)C2=O)cc1OC | 5 | 26* | -9 | -19
CCN1CC=C2C(C1)C(c1ccc(Cl)s1)C(C#N)=C(N)C2(C#N)C#N (stereo unspecified) | 15 | 50* | 36 | 82*
Cc1ccc(NC(=O)c2ccc(-n3cncn3)c([N+](=O)[O-])c2)cc1 | 3 | 26* | -1 | -2
O=C(NCCN1CCCC1)C(c1ccccc1)c1ccccc1 | . | -1 | . | .
CCN(CC)c1ccc2cc(C(=O)NCc3ccc(F)cc3)c(=N)oc2c1 | . | 99* | . | .
N#C/C(=C\c1c(N2CCCCCC2)nc2ccccn2c1=O)C(N)=O | . | -3 | . | .
Nc1ccc(NC(=O)NC2CCCCC2)cc1[N+](=O)[O-] | 17 | -3 | -4 | -11
c1cnc2nc(-c3ccc4c(c3)OCO4)cn2c1 | 9 | 4 | -1 | 1
Cc1ccc(S(=O)(=O)NCC(=O)OCc2nnc(-c3ccccc3)o2)cc1 | . | -1 | . | .
Cc1ccccc1-n1c2nc(=O)n(C)c(=O)c-2cc2ccccc21 | 49 | 136* | 12 | 81*
COCCNC(=O)/C(C#N)=C/c1c(N2CCCCCC2)nc2ccccn2c1=O | . | 0 | . | .
COc1ccccc1-c1cc(C(F)(F)F)n2ncc(C(=O)N3CCc4ccccc4C3)c2n1 | . | 1 | . | .
N#CC1=C(N)OC2=C(CCc3ccccc32)C1c1ccccc1Cl (stereo unspecified) | 1 | 4 | 12 | 30
O=C(C1CCCO1)N1CCN(c2ncccn2)CC1 (stereo unspecified) | 22 | -5 | 0 | -1
O=c1/c(=C/c2ccccn2)sc2n1CN(c1ccccc1)CN=2 | -3 | 1 | 0 | 1
SMILES | Hck Nef HTS | RanGTP-Imp inh | Runt-CBFb FRET | Runt-SMMHC FRET
CCOC(=O)c1c(NC(=O)CSc2nnc(-c3c[nH]c4ccccc34)n2C)sc2c1CCCC2 | -3 | 26* | 1 | 2
N=c1c(S(=O)(=O)c2ccccc2)cc2c(=O)n3ccccc3nc2n1CC1CCCO1 (stereo unspecified) | 15 | . | 105* | 61*
Cc1cccn2c(=O)c3cc(C(=O)NCc4cccnc4)c(=N)n(C)c3nc12 | . | . | 98* | 74*
ClCc1ncc(-c2ccc(Cl)cc2)o1 | 22 | 3 | 0 | 2
O=C(Nc1ccnn1C1CCN(Cc2ccccc2)CC1)C1CCCC1 | . | -1 | . | .
CN1CCC2(CC1)C1CN(C)CC=C1C(C#N)=C(N)C2(C#N)C#N (stereo unspecified) | 8 | 43* | 71*! | 75*
OCCCNC(=S)Nc1ccc2nc(-c3ccccn3)c(-c3ccccn3)nc2c1 | 0 | 36* | -2 | -17
COCCn1c(N)c(C(=O)Nc2sc3c(c2C(=O)OC)CCCC3)c2nc3ccccc3nc21 | 0 | 1 | 87* | 32
CCCCn1c(NC(C)=O)c(C#N)c2nc3ccccc3nc21 | 49 | 30* | 33 | 79*

Compound activity deposited in PubChem BioAssay by several laboratories.
